According to ChEMBL document CHEMBL4007430, “Synthesis and Cytostatic and Antiviral Profiling of Thieno-Fused 7-Deazapurine Ribonucleosides” (J Med Chem, 2017):

Columns and labels:
U2OS = assay: Cytotoxicity against human U2OS cells assessed as cell growth inhibition after 72 hrs by MTS assay; format: functional, cell-based
[1] = Cytotoxicity against mrp-1/mdr-1 overexpressing human CEM-DNR-bulk cells assessed as cell growth inhibition after 72 hrs by MTS assay; format: functional, cell-based
Outline: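 Cells were exposed to compound for 3 days, then stained with MTS as a quantitative metabolic read-out.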

HCT-116 [2] = assay: Cytotoxicity against human HCT116 cells assessed as cell growth inhibition after 72 hrs by MTS assay; format: functional, cell-based; conditions: HCT-116, 72 h
Outline: (§1)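 Cells were exposed to compound for 3 days, then stained with MTS as a quantitative metabolic read-out. IC50 is the concentration that inhibits cell growth by 50%.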

MRC5 = assay: Cytotoxicity against human MRC5 cells assessed as cell growth inhibition after 72 hrs by MTS assay; format: cell-based; conditions: MRC5, 72 h; outline: as §1
K562 = assay: Cytotoxicity against human K562 cells assessed as cell growth inhibition after 72 hrs by MTS assay; format: functional, cell-based; conditions: K562, 72 h; outline: as §1
CCRF-CEM = assay: Cytotoxicity against human CCRF-CEM cells assessed as cell growth inhibition after 72 hrs by MTS assay
HepG2 = assay: Cytotoxicity against human HepG2 cells assessed as reduction in cell viability after 72 hrs by XTT assay; format: functional, cell-based; conditions: HepG2, 72 h
Outline: (§2)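 Cells were incubated with compound for 3 days. Viability was then measured with the XTT tetrazolium assay.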

HeLa S3 = assay: Cytotoxicity against human HeLaS3 cells assessed as reduction in cell viability after 72 hrs by XTT assay; format: functional, cell-based; conditions: HeLa S3, 72 h; outline: as §2
A549 = assay: Cytotoxicity against human A549 cells assessed as cell growth inhibition after 72 hrs by MTS assay; format: functional, cell-based; conditions: A549, 72 h; outline: as §1
[3] = Cytotoxicity against human K562-TAX cells assessed as cell growth inhibition after 72 hrs by MTS assay; format: functional, cell-based; outline: as §1
HL-60 = assay: Cytotoxicity against human HL60 cells assessed as reduction in cell viability after 72 hrs by XTT assay; format: functional, cell-based; conditions: HL-60, 72 h; outline: as §2
BJ = assay: Cytotoxicity against human BJ cells assessed as cell growth inhibition after 72 hrs by MTS assay; format: cell-based; outline: as §1
HCT-116 [4] = assay: Cytotoxicity against p53 deficient human HCT116 cells assessed as cell growth inhibition after 72 hrs by MTS assay; format: functional, cell-based; conditions: HCT-116, 72 h; outline: as §1
[5] = Cytotoxicity against human HuH7 cells; format: cell-based, Huh-7
Hepatitis C virus [6] = assay: Anti-HCV activity against Hepatitis C virus genotype 2a infected in human Huh7 replicon cells after 96 hrs by luciferase reporter gene assay; format: functional, cell-based, Hepacivirus hominis; conditions: Huh-7, 96 h
Hepatitis C virus [7] = assay: Anti-HCV activity against Hepatitis C virus genotype 1b infected in human Huh7 replicon cells after 96 hrs by luciferase reporter gene assay; format: functional, cell-based, Hepacivirus hominis; conditions: Huh-7, 96 h

With OC[C@H]1O[C@@H](n2c3ncnc(-c4ccco4)c3c3ccsc32)[C@H](O)[C@@H]1O as the molecule, how does the IC50 (U2OS) read?
Its IC50 is greater than 50 µM.

What about the IC50 [1] of the same molecule?
The IC50 was greater than 50 µM.

What about the IC50 (HCT-116 [2]) of the same molecule?
The IC50 was greater than 50 µM.

What about the IC50 (MRC5) of the same molecule?
The IC50 was greater than 50 µM.

And the IC50 (K562)?
The IC50 was greater than 50 µM.

And the IC50 (CCRF-CEM)?
Its IC50 is greater than 50 µM.

And the IC50 (HepG2)?
The IC50 was greater than 50 µM.

And the IC50 (HeLa S3)?
Its IC50 is greater than 50 µM.

What about the IC50 (A549) of the same molecule?
Its IC50 is greater than 50 µM.

And the IC50 [3]?
Its IC50 is greater than 50 µM.

What about the IC50 (HL-60) of the same molecule?
The IC50 was greater than 50 µM.

What about the IC50 (BJ) of the same molecule?
Its IC50 is greater than 50 µM.

What about the IC50 (HCT-116 [4]) of the same molecule?
The IC50 was greater than 50 µM.

With CN(C)c1ncnc2c1c1ccsc1n2[C@@H]1O[C@H](CO)[C@@H](O)[C@H]1O as the molecule, how does the IC50 (U2OS) read?
The IC50 was greater than 50 µM.

And the IC50 [1]?
The IC50 was greater than 50 µM.

And the IC50 (HCT-116 [2])?
The IC50 was greater than 50 µM.

And the IC50 (MRC5)?
Its IC50 is greater than 50 µM.

And the IC50 (K562)?
The IC50 was greater than 50 µM.

What about the IC50 (CCRF-CEM) of the same molecule?
Its IC50 is greater than 50 µM.

And the IC50 (HepG2)?
Its IC50 is greater than 50 µM.

What about the IC50 (HeLa S3) of the same molecule?
The IC50 was greater than 50 µM.

What about the IC50 (A549) of the same molecule?
The IC50 was greater than 50 µM.

And the IC50 [3]?
Its IC50 is greater than 50 µM.

And the IC50 (HL-60)?
The IC50 was greater than 50 µM.

What about the IC50 (BJ) of the same molecule?
Its IC50 is greater than 50 µM.

What about the IC50 (HCT-116 [4]) of the same molecule?
The IC50 was greater than 50 µM.

For Nc1ncnc2c1c1sccc1n2[C@@H]1O[C@H](CO)[C@@H](O)[C@H]1O, which IC50 (U2OS) is on record?
Its IC50 is 2.5 µM.

What about the IC50 [1] of the same molecule?
The IC50 was 15.2 µM.

And the IC50 (HCT-116 [2])?
The IC50 was 5.39 µM.

What about the IC50 (MRC5) of the same molecule?
The IC50 was 30.3 µM.

What about the CC50 [5] of the same molecule?
The CC50 was 16.4 to 17.2 µM.

And the IC50 (K562)?
The IC50 was 6.16 µM.

What about the EC50 (Hepatitis C virus [6]) of the same molecule?
The EC50 was 13.5 µM.

And the IC50 (CCRF-CEM)?
The IC50 was 6.22 µM.

What about the IC50 (HepG2) of the same molecule?
The IC50 was 0.56 µM.

What about the IC50 (HeLa S3) of the same molecule?
Its IC50 is 1.54 µM.

What about the IC50 (A549) of the same molecule?
The IC50 was 11.9 µM.

What about the IC50 [3] of the same molecule?
Its IC50 is 4.28 µM.

And the IC50 (HL-60)?
The IC50 was 0.31 µM.

What about the IC50 (BJ) of the same molecule?
Its IC50 is 16.8 µM.

What about the EC50 (Hepatitis C virus [7]) of the same molecule?
Its EC50 is 5.02 µM.

And the IC50 (HCT-116 [4])?
Its IC50 is 4.37 µM.

With Nc1ncnc2c1c1ccsc1n2[C@@H]1O[C@H](CO)[C@@H](O)[C@H]1O as the molecule, how does the IC50 (U2OS) read?
Its IC50 is 0.51 µM.

What about the IC50 [1] of the same molecule?
Its IC50 is 41.2 µM.

And the IC50 (HCT-116 [2])?
Its IC50 is 46.7 µM.

What about the IC50 (MRC5) of the same molecule?
The IC50 was greater than 50 µM.

And the CC50 [5]?
The CC50 was greater than 44.4 µM.

What about the IC50 (K562) of the same molecule?
Its IC50 is 36.3 µM.

And the EC50 (Hepatitis C virus [6])?
Its EC50 is greater than 44.4 µM.

And the IC50 (CCRF-CEM)?
Its IC50 is 0.3 µM.

And the IC50 (HepG2)?
The IC50 was 1.46 µM.

What about the IC50 (HeLa S3) of the same molecule?
The IC50 was greater than 50 µM.

What about the IC50 (A549) of the same molecule?
Its IC50 is 30.1 µM.

And the IC50 [3]?
The IC50 was 0.82 µM.

And the IC50 (HL-60)?
The IC50 was 0.95 µM.

What about the IC50 (BJ) of the same molecule?
The IC50 was 1.09 µM.

What about the EC50 (Hepatitis C virus [7]) of the same molecule?
The EC50 was 17.5 µM.

And the IC50 (HCT-116 [4])?
Its IC50 is 10.9 µM.

For CN(C)c1ncnc2c1c1sccc1n2[C@@H]1O[C@H](CO)[C@@H](O)[C@H]1O, which IC50 (U2OS) is on record?
Its IC50 is greater than 50 µM.

And the IC50 [1]?
Its IC50 is greater than 50 µM.

And the IC50 (HCT-116 [2])?
Its IC50 is greater than 50 µM.

What about the IC50 (MRC5) of the same molecule?
The IC50 was greater than 50 µM.

And the IC50 (K562)?
Its IC50 is greater than 50 µM.

What about the IC50 (CCRF-CEM) of the same molecule?
The IC50 was 47.6 µM.

And the IC50 (HepG2)?
The IC50 was greater than 50 µM.

What about the IC50 (HeLa S3) of the same molecule?
The IC50 was greater than 50 µM.

And the IC50 (A549)?
The IC50 was greater than 50 µM.

And the IC50 [3]?
The IC50 was greater than 50 µM.

What about the IC50 (HL-60) of the same molecule?
The IC50 was greater than 50 µM.

What about the IC50 (BJ) of the same molecule?
Its IC50 is greater than 50 µM.

What about the IC50 (HCT-116 [4]) of the same molecule?
The IC50 was greater than 50 µM.

With OC[C@H]1O[C@@H](n2c3ccsc3c3c(-c4ccoc4)ncnc32)[C@H](O)[C@@H]1O as the molecule, how does the IC50 (U2OS) read?
Its IC50 is greater than 50 µM.

What about the IC50 [1] of the same molecule?
Its IC50 is greater than 50 µM.

What about the IC50 (HCT-116 [2]) of the same molecule?
The IC50 was greater than 50 µM.

And the IC50 (MRC5)?
The IC50 was greater than 50 µM.

What about the IC50 (K562) of the same molecule?
Its IC50 is greater than 50 µM.

What about the IC50 (CCRF-CEM) of the same molecule?
Its IC50 is 3.61 µM.

What about the IC50 (HepG2) of the same molecule?
The IC50 was greater than 50 µM.

And the IC50 (HeLa S3)?
The IC50 was greater than 50 µM.

What about the IC50 (A549) of the same molecule?
Its IC50 is greater than 50 µM.

And the IC50 [3]?
The IC50 was greater than 50 µM.

What about the IC50 (HL-60) of the same molecule?
Its IC50 is greater than 50 µM.

What about the IC50 (BJ) of the same molecule?
The IC50 was 32 µM.

What about the IC50 (HCT-116 [4]) of the same molecule?
Its IC50 is greater than 50 µM.

For OC[C@H]1O[C@@H](n2c3ccsc3c3c(-c4ccco4)ncnc32)[C@H](O)[C@@H]1O, which IC50 (U2OS) is on record?
Its IC50 is greater than 50 µM.

What about the IC50 [1] of the same molecule?
Its IC50 is greater than 50 µM.

What about the IC50 (HCT-116 [2]) of the same molecule?
Its IC50 is greater than 50 µM.

What about the IC50 (MRC5) of the same molecule?
Its IC50 is greater than 50 µM.

And the IC50 (K562)?
Its IC50 is greater than 50 µM.

What about the IC50 (CCRF-CEM) of the same molecule?
Its IC50 is greater than 50 µM.

And the IC50 (HepG2)?
The IC50 was greater than 50 µM.

What about the IC50 (HeLa S3) of the same molecule?
Its IC50 is greater than 50 µM.

What about the IC50 (A549) of the same molecule?
Its IC50 is greater than 50 µM.

And the IC50 [3]?
Its IC50 is greater than 50 µM.

And the IC50 (HL-60)?
Its IC50 is greater than 50 µM.

And the IC50 (BJ)?
The IC50 was greater than 50 µM.

What about the IC50 (HCT-116 [4]) of the same molecule?
The IC50 was greater than 50 µM.

What does the source list for Nc1ccn([C@@H]2O[C@H](CO)[C@@H](O)C2(F)F)c(=O)n1 [GEMCITABINE]?
IC50 (MRC5): > 50 µM; IC50 (BJ): > 50 µM

With CC(C)C(=O)OC[C@H]1O[C@@H](n2ccc(N)nc2=O)[C@](C)(F)[C@@H]1OC(=O)C(C)C [MERICITABINE] as the molecule, how does the CC50 [5] read?
The CC50 was greater than 44.4 µM.

Which results are given for OC[C@H]1O[C@@H](n2c3ncnc(-c4ccoc4)c3c3ccsc32)[C@H](O)[C@@H]1O?
IC50 (U2OS): > 50 µM; IC50 [1]: > 50 µM; IC50 (HCT-116 [2]): > 50 µM; IC50 (MRC5): > 50 µM; IC50 (K562): > 50 µM; IC50 (CCRF-CEM): > 50 µM; IC50 (HepG2): > 50 µM; IC50 (HeLa S3): > 50 µM; IC50 (A549): > 50 µM; IC50 [3]: > 50 µM; IC50 (HL-60): > 50 µM; IC50 (BJ): > 50 µM; IC50 (HCT-116 [4]): > 50 µM
